Active and inactive are the calls of the source.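 The calls were made as follows: active = recipient E. coli survival below 80% of the solvent-only control; inactive = survival at 80% of control or higher.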

This experiment deals with E. coli V66 viability, colony formation, 1.5 h. The experiment in a line: recipient strain killing during Hfr crosses – colony formation, single concentration, Hfr recombination, cytotoxicity control for AddAB inhibitor project, late-stage follow-up (AID 623916). The conditions noted are these: at 100 µM. The essentials: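 System: E. coli strain V66 recipients | Reagent: Hfr donor strain V1306 (HfrH), donor to recipient 1:10 | Compound: Single nominal 100 µM compound, present during pre-growth and mating | Times: 1.5 h total compound exposure | Technique: Colony counts of V66 on non-selective agar plates, CFU/mL | Benchmarks: DMSO vehicle control as viability reference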
On to `CCn1cc(C(=O)O)c(=O)c2cnc(N3CCN(C(=S)Nc4cccc(C(F)(F)F)c4)CC3)nc21`, for which the result was inactive.

For the compound `N#Cc1c(NC(=O)c2ccccc2C(=O)O)sc2c1CCCC2`, the outcome was inactive.

For `Cc1sc(NC(=O)c2ccc(Br)o2)c(C#N)c1C`, the result was inactive.

On to `CC1CCc2c(sc(NC(=O)c3ccc([N+](=O)[O-])o3)c2C#N)C1` (centres undefined), for which the outcome was inactive.

Turning to `CCn1cc(C(=O)O)c(=O)c2cnc(N3CCN(C(=S)Nc4ccccc4Cl)CC3)nc21`, the result was inactive.

For the compound `CCn1cc(C(=O)O)c(=O)c2cnc(N3CCN(C(=S)Nc4ccc5c(c4)OCCO5)CC3)nc21`, the outcome was inactive.

With `CCn1cc(C(=O)O)c(=O)c2cnc(N3CCN(C(=S)Nc4ccc5c(c4)OCO5)CC3)nc21`, the result was inactive.

Take `Nc1c(NC(=O)c2ccc([N+](=O)[O-])o2)sc2c1CCCC2`: the outcome was inactive.

For the compound `O=C(Nc1cccc(NC(=O)c2ccccc2Cl)c1)c1ccc([N+](=O)[O-])o1`, the result was inactive.

For the compound `Cc1cccnc1NC(=O)c1ccc([N+](=O)[O-])o1`, the outcome was inactive.

Regarding `Cc1ccc(C(=O)Nc2sc3c(c2C#N)CCC3)o1`, the outcome was inactive.

Consider `CCn1cc(C(=O)O)c(=O)c2cnc(N3CCN(C(=S)NC(=O)c4cccc(C)c4)CC3)nc21`, for which the result was inactive.

Regarding `O=C(OCC(=O)c1cccs1)c1ccc([N+](=O)[O-])o1`, the outcome was inactive.

Regarding `CCn1cc(C(=O)O)c(=O)c2cnc(N3CCN(C(=S)NC(=O)c4cccnc4)CC3)nc21`, the result was inactive.

With `N#Cc1c(NC(=O)C2CC=CCC2C(=O)O)sc2c1CCC2` (centres undefined), the outcome was inactive.

Turning to `O=C(Nc1ccc(N2CCOCC2)cc1)c1ccc([N+](=O)[O-])o1`, the result was inactive.

For `O=C(NCc1cccnc1)c1ccc([N+](=O)[O-])o1`, the result was inactive.

In the case of `CCn1cc(C(=O)O)c(=O)c2cnc(N3CCN(C(=S)Nc4ccccc4OC)CC3)nc21`, the outcome was inactive.

With `C=CCn1c(Sc2ncc([N+](=O)[O-])s2)n[nH]c1=O`, the outcome was inactive.

Regarding `N#Cc1c(NC(=O)c2ccc(-c3ccccc3[N+](=O)[O-])o2)sc2c1CCCC2`, the outcome was inactive.

Regarding `CC1(C)Cc2c(sc(NC(=O)c3ccco3)c2C#N)CO1`, the result was inactive.

As for `N#Cc1c(NC(=O)c2ccc([N+](=O)[O-])o2)sc2c1CCC2`, the result was inactive.

With `N#Cc1c(NC(=O)c2ccco2)sc2c1CCC2`, the result was inactive.

On to `CCn1cc(C(=O)O)c(=O)c2cnc(N3CCN(C(=S)NCc4ccccc4)CC3)nc21`, for which the outcome was inactive.

With `CC1CCc2c(sc(NC(=O)c3ccc([N+](=O)[O-])o3)c2N)C1` (centres undefined), the outcome was inactive.

`N#Cc1c(NC(=O)c2cnccn2)sc2c1CCCC2`: the outcome was inactive.

Turning to `CCn1cc(C(=O)O)c(=O)c2cc(F)c(N3CCN(C(=S)Nc4cccc(C(F)(F)F)c4)CC3)cc21`, the outcome was active.

As to `CCn1cc(C(=O)O)c(=O)c2cnc(N3CCN(C(=S)Nc4ccccc4F)CC3)nc21`, the result was inactive.

For `CCn1cc(C(=O)O)c(=O)c2cnc(N3CCN(C(=S)Nc4ccccc4C(F)(F)F)CC3)nc21`, the outcome was inactive.

On to `C=CCNC(=S)N1CCN(c2ncc3c(=O)c(C(=O)O)cn(CC)c3n2)CC1`, for which the outcome was inactive.

On to `CCn1cc(C(=O)O)c(=O)c2cnc(N3CCN(C(=S)Nc4ccc(Cl)cc4)CC3)nc21`, for which the outcome was inactive.

With `CCn1cc(C(=O)O)c(=O)c2cnc(N3CCN(C(=S)NC)CC3)nc21`, the result was inactive.

`Cc1ccc(C(=O)Nc2sc3c(c2C#N)CCCCC3)o1`: the result was inactive.

For `N#Cc1c(NC(=O)c2ccccc2)sc2c1CCC2`, the result was inactive.

As to `CCn1cc(C(=O)O)c(=O)c2cnc(N3CCN(C(=S)Nc4ccc(F)cc4)CC3)nc21`, the outcome was inactive.

Consider `CCn1cc(C(=O)O)c(=O)c2cnc(N3CCN(C(=S)Nc4ccccc4)CC3)nc21`, for which the outcome was inactive.

Turning to `Cc1ccc2nc(/C(C#N)=C\c3ccc([N+](=O)[O-])o3)[nH]c2c1`, the outcome was inactive.

In the case of `CCn1cc(C(=O)O)c(=O)c2cnc(N3CCNCC3)nc21`, the outcome was inactive.

As to `N#Cc1c(NC(=O)c2ccc([N+](=O)[O-])o2)sc2c1CCCC2`, the result was inactive.

Regarding `N#Cc1c(NC(=O)c2cccc(F)c2)sc2c1CCCC2`, the outcome was inactive.

As to `NC(=O)c1ccsc1NC(=O)COC(=O)c1ccc([N+](=O)[O-])o1`, the outcome was inactive.

Take `O=C(Nc1ncccn1)c1ccc([N+](=O)[O-])o1`: the result was inactive.

As for `CC(=O)Nc1ccc2nc(NC(=O)c3ccc([N+](=O)[O-])o3)sc2c1`, the outcome was inactive.

As for `CCn1cc(C(=O)O)c(=O)c2cnc(N3CCN(C(=S)NC(=O)c4ccco4)CC3)nc21`, the result was inactive.

For the compound `CCn1cc(C(=O)O)c(=O)c2cnc(N3CCN(C(=S)NC(=O)c4ccccc4Cl)CC3)nc21`, the result was inactive.

On to `CCn1cc(C(=O)O)c(=O)c2cnc(N3CCN(C(=O)Nc4ccccc4)CC3)nc21`, for which the result was inactive.

Take `CCn1cc(C(=O)O)c(=O)c2cnc(N3CCN(C(=S)NC(C)c4ccccc4)CC3)nc21` (centres undefined): the outcome was inactive.

Turning to `CCn1cc(C(=O)O)c(=O)c2cnc(N3CCN(C(=S)NC4CC5CCC4C5)CC3)nc21` (centres undefined), the outcome was inactive.

Regarding `CCn1cc(C(=O)O)c(=O)c2cnc(N3CCN(C(=S)Nc4ccccc4C)CC3)nc21`, the result was inactive.

For the origin of these results see PubChem BioAssay AID623916 (The Scripps Research Institute Molecular Screening Center, 2012).
